ChEMBL document CHEMBL3865853, “Synthesis and Bioevaluation of 3,6-Diaryl-[1,2,4]triazolo[4,3-b] Pyridazines as Antitubulin Agents” (ACS Med Chem Lett, 2016)
Calls of active or inactive are those of the source. The calls are words filed in the database; no cut-off is given here.

How the values were obtained:
[1] = Cytotoxicity against human SGC7901 cells assessed as reduction in cell viability after 24 hrs by MTT assay; format: functional, cell-based; details: SGC-7901, 24 h
How it was run: (§1)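 MTT viability assay on A549, HT-1080 and SGC-7901 cells; IC50 as concentration giving 50% inhibition; each experiment run in triplicate.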

[2] = Cytotoxicity against human A549 cells assessed as reduction in cell viability after 24 hrs by MTT assay; format: functional, cell-based; details: A549, 24 h; how it was run: as §1
[3] = Cytotoxicity against human HT1080 cells assessed as reduction in cell viability after 24 hrs by MTT assay; format: functional, cell-based; details: HT-1080, 24 h; how it was run: as §1
Sus scrofa = species: Sus scrofa; experiment: (§2) Inhibition of pig brain tubulin polymerization measured at 1 min intervals for 90 mins by spectrophotometric analysis
How it was run: (§3)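 Purified tubulin incubated at room temperature with test agent (0.33–10 μM range used), paclitaxel 5.0 μM, or DMSO vehicle; polymerization followed, IC50 derived; mean ± SD of three experiments in triplicate.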

A549 = experiment: Inhibition of alpha-tubulin polymerization in human A549 cells assessed as destruction of tubulin network at 2 times IC50 after 12 hrs by DAPI/FITC-dual staining based fluorescence microscopic analysis; format: cell-based
How it was run: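 Indirect immunofluorescence of microtubule network in cultured A549 cells after treatment at 2-fold IC50 concentrations; DMSO-treated cells as vehicle control.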

[4] = Cell cycle arrest in human A549 cells assessed as accumulation in G2/M phase at 0.018 uM by propidium iodide-staining based FACS analysis; format: functional
[5] = as §2; design: species or system Sus scrofa; how it was run: as §3
[6] = Cell cycle arrest in human A549 cells assessed as accumulation in G2/M phase after 12 hrs by propidium iodide-staining based FACS analysis; format: functional
[7] = Cell cycle arrest in human A549 cells assessed as accumulation in G2/M phase at 0.016 uM by propidium iodide-staining based FACS analysis; format: functional; details: TDE = time-dependent effect

SMILES	IC50 [1]	IC50 [2]	IC50 [3]	inhibition (Sus scrofa)	inhibition (A549)	Activity [4]	IC50 [5]	Activity [6]	Activity [7]
COc1cc(-c2nnc3ccc(-c4ccc(Br)cc4)nn23)cc(OC)c1OC	1280 nM	780 nM	150 nM	–	–	–	–	–	–
COc1ccc(-c2ccc3nnc(-c4cc(OC)c(OC)c(OC)c4)n3n2)cc1F	4170 nM	4230 nM	1690 nM	–	–	–	–	–	–
COc1cc(-c2nnc3ccc(-c4ccc(F)cc4)nn23)cc(OC)c1OC	2020 nM	2180 nM	21 nM	–	–	–	–	–	–
COc1cc(-c2nnc3ccc(-c4ccc(N)cc4)nn23)cc(OC)c1OC	1230 nM	2350 nM	1620 nM	–	–	–	–	–	–
COc1cc(-c2nnc3ccc(-c4ccc(C(F)(F)F)cc4)nn23)cc(OC)c1OC	2210 nM	10400 nM	1860 nM	–	–	–	–	–	–
COc1cc(-c2nnc3ccc(-c4ccc(SC)cc4)nn23)cc(OC)c1OC	98 nM	280 nM	73 nM	–	–	–	–	–	–
COc1ccc(-c2ccc3nnc(-c4cc(OC)c(OC)c(OC)c4)n3n2)cc1[N+](=O)[O-]	2280 nM	4570 nM	6850 nM	–	–	–	–	–	–
COc1ccc(-c2ccc3nnc(-c4ccc(OC)c(OC)c4OC)n3n2)cc1	420 nM	6980 nM	5570 nM	–	–	–	–	–	–
COc1cc(-c2nnc3ccc(-c4ccc(Cl)cc4)nn23)cc(OC)c1OC	25 nM	51 nM	450 nM	–	–	–	–	–	–
COc1ccc(/C=C\c2cc(OC)c(OC)c(OC)c2)cc1O [COMBRETASTATIN A4]	12 nM	9 nM	9 nM	Dose-dependent effect	Active	Active	–	–	–
COc1cc(-c2nnc3ccc(-c4ccc(C#N)cc4)nn23)cc(OC)c1OC	30900 nM	51600 nM	33500 nM	–	–	–	–	–	–
COc1ccc(-c2ccc3nnc(-c4cc(OC)c(OC)c(OC)c4)n3n2)cc1	260 nM	51 nM	17 nM	–	–	–	–	–	–
COc1ccc(-c2nnc3ccc(-c4ccc(C)cc4)nn23)c(OC)c1OC	4530 nM	10400 nM	170 nM	–	–	–	–	–	–
COc1cc(-c2nnc3ccc(-c4cccc(Br)c4)nn23)cc(OC)c1OC	59000 nM	52200 nM	54500 nM	–	–	–	–	–	–
COc1ccc(-c2ccc3nnc(-c4ccc(OC)c(OC)c4OC)n3n2)cc1[N+](=O)[O-]	9140 nM	11400 nM	18200 nM	–	–	–	–	–	–
COc1cc(-c2nnc3ccc(-c4cccc([N+](=O)[O-])c4)nn23)cc(OC)c1OC	86400 nM	90500 nM	50000 nM	–	–	–	–	–	–
COc1cc(-c2nnc3ccc(-c4cccc(N)c4)nn23)cc(OC)c1OC	980 nM	2980 nM	390 nM	–	–	–	–	–	–
COc1cc(-c2nnc3ccc(-c4ccc(C)cc4)nn23)cc(OC)c1OC	16 nM	23 nM	140 nM	–	–	–	–	–	–
COc1cc(-c2nnc3ccc(-c4cccc(Cl)c4)nn23)cc(OC)c1OC	63100 nM	47900 nM	60500 nM	–	–	–	–	–	–
COc1ccc(-c2ccc3nnc(-c4ccc(OC)c(OC)c4OC)n3n2)cc1N	910 nM	2620 nM	920 nM	–	–	–	–	–	–
COc1ccc(-c2ccc3nnc(-c4cc(OC)c(OC)c(OC)c4)n3n2)cc1N	14 nM	8 nM	12 nM	Dose-dependent effect	Active	–	1800 nM	Dose-dependent effect	Tde
COc1cc(-c2nnc3ccc(-c4ccc([N+](=O)[O-])cc4)nn23)cc(OC)c1OC	2380 nM	3850 nM	4940 nM	–	–	–	–	–	–
